# Experimental data from ChEMBL document CHEMBL4118168, “Synthesis and structure-activity relationship studies of MI-2 analogues as MALT1 inhibitors” (Bioorg Med Chem, 2018).
# The source made the active and inactive calls. No cut-off for these calls is given here.
# Key:
# [1] = biological target: T1, Mucosa-associated lymphoid tissue lymphoma translocation protein 1 (Homo sapiens) (UniProt Q9UDY8); assay: Inhibition of MALT1 in PMA/ionomycin-stimulated human Jurkat T cells assessed as reduction in RelB cleavage at 2 uM pretreated for 4 hrs followed by 1 hr incubation with protease inhibitor MG132 and subsequent PMA/ionomycin-stimulation measured after 1 hr by Western blot analysis; format: cell-based
# T1 sequence (whole entry): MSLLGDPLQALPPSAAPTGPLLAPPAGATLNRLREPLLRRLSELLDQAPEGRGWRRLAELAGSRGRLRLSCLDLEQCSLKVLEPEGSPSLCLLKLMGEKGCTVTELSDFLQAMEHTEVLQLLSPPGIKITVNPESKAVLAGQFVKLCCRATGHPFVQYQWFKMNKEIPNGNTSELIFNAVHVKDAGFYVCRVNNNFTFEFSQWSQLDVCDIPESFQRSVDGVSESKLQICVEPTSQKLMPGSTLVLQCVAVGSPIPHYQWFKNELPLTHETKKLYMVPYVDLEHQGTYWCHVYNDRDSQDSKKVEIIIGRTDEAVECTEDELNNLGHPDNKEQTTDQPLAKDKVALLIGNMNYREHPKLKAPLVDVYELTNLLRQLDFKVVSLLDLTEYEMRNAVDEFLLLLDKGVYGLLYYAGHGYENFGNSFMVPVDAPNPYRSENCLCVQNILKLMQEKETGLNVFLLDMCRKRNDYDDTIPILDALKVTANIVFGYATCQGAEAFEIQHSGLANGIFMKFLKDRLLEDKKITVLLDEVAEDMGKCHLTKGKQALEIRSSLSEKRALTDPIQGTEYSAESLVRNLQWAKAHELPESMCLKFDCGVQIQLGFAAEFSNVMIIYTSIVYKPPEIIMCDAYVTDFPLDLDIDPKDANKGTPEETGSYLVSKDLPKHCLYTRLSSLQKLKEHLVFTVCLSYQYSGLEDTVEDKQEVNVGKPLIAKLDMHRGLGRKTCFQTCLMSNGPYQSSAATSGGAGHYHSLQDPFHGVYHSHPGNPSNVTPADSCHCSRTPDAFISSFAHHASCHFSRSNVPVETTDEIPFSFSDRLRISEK
# In short: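 Jurkat T cells in RPMI 1640 with 10% FBS, seeded at 9×10^5 cells/well, treated with compound or DMSO for 4 h, then 1 h with MG132 (10 μM), then stimulated with PMA. RelB cleavage as the read-out of MALT1 activity, detected by Western blot.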
# Toledo = assay: Antiproliferative activity against human Toledo cells after 48 hrs by CCK8 assay; format: functional, cell-based
Structure (SMILES),inhibition [1],IC50 (Toledo) [nM]
O=C(CCl)Nc1ccc(-n2nc(OCC(O)CO)nc2-c2ccc(Cl)c(Cl)c2)cc1 (stereo not given),Active,–
COCCOCCOc1nc(-c2ccc(Cl)c(Cl)c2)n(-c2ccc(NC(=O)CCl)cc2)n1,Active,–
COCC(C)Oc1nc(-c2ccc(Cl)c(Cl)c2)n(-c2ccc(NC(=O)CCl)cc2)n1 (stereo not given),Active,–
COCCOc1nc(-c2ccc(NC(=O)CCl)cc2)n(-c2ccc(Cl)c(Cl)c2)n1,Active,–
COCCOc1nc(-c2ccc(Cl)c(Cl)c2)n(-c2ccc(NC(=O)CCl)cc2)n1,–,800
COCCOc1nc(-c2ccc(Cl)cc2)n(-c2ccc(NC(=O)CCl)cc2)n1,–,1720
O=C(CCl)Nc1ccc(-n2nc(OCCCO)nc2-c2ccc(Cl)c(Cl)c2)cc1,Active,–
O=C(CCl)Nc1ccc(-n2nc(OCCc3cn(-c4ccccc4)nn3)nc2-c2ccc(Cl)c(Cl)c2)cc1,Active,380
O=C(CCl)Nc1ccc(-n2nc(OCCN3CCOCC3)nc2-c2ccc(Cl)c(Cl)c2)cc1,–,470
